Experiment [1] deals with Staphylococcus aureus. As to the kind of experiment: Antibacterial activity against fluoroquinolone resistant Staphylococcus aureus USA300 JE2 assessed as zone of inhibition at 1 mmol after 24 hrs Kirby-Bauer disc diffusion method. The format is functional. Put shortly:
(§1)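 Compounds dissolved in CHCl3 as 1 mmol or 10 mmol solutions; 20 µL loaded per sterile 6 mm paper disc and dried 30 min at 37 °C; 7 discs per concentration. Single colony grown in Mueller-Hinton broth with aeration for 6 h at 37 °C, diluted in PBS to 0.5 McFarland, then swabbed in three directions onto Mueller-Hinton agar. Discs applied; incubated 24 h at 37 °C.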
(In general: Agar diffusion results depend on both activity and mobility in agar.)

Experiment [2] relates to Staphylococcus aureus. The experiment is described as follows: Antibacterial activity against fluoroquinolone sensitive Staphylococcus aureus SH1000 assessed as zone of inhibition at 10 mmol after 24 hrs Kirby-Bauer disc diffusion method. The format is functional. Put shortly: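 Discs: 6 mm autoclaved paper discs each loaded with 20 μL of compound in CHCl3 (1 or 10 mmol solutions), dried 30 min at 37 °C; 7 discs per compound per level. Inoculum: single colony grown 6 h at 37 °C with aeration in Mueller-Hinton broth, diluted with PBS to 0.5 McFarland, swabbed three directions onto Mueller-Hinton agar. Plates incubated 24 h at 37 °C.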

Experiment [3] concerns Staphylococcus aureus. As to the kind of experiment: Antibacterial activity against fluoroquinolone resistant Staphylococcus aureus USA300 JE2 assessed as zone of inhibition at 10 mmol after 24 hrs Kirby-Bauer disc diffusion method. Format: functional. An outline of the steps: as §1
For experiment [4], the system named is Staphylococcus aureus. As to the kind of experiment: Antibacterial activity against fluoroquinolone sensitive Staphylococcus aureus SH1000 assessed as zone of inhibition at 1 mmol after 24 hrs Kirby-Bauer disc diffusion method. The format is functional. Put shortly:
as §1

Experiment [5] concerns Staphylococcus aureus. As to the kind of experiment: Antibacterial activity against fluoroquinolone sensitive Staphylococcus aureus SH1000 at 32 mmol after 24 hrs Kirby-Bauer disc diffusion method. Format: functional, organism-based.
In experiment [6] the test system is Staphylococcus aureus. The experiment is described as follows: Antibacterial activity against fluoroquinolone resistant Staphylococcus aureus USA300 JE2 at 32 mmol after 24 hrs Kirby-Bauer disc diffusion method. Format: functional, organism-based.

The source made the active and inactive calls. No cut-off for these calls is given here.

For `CCn1c(=O)cc(C)c2cc3c(C)cc(=O)n4c3c(c21)OCC4`, the “inhibition zone (IZ)” value was found to be 1.8 cm with Staphylococcus aureus [1], 2.2 cm with Staphylococcus aureus [2], 3.2 cm in the experiment on Staphylococcus aureus [3] and 0 cm in the experiment with Staphylococcus aureus [4].

`CCn1c(=O)cc(C)c2cc3c(C)cc(=O)n4c3c(c21)OCCC4`: the “inhibition zone (IZ)” value came to 0 cm in the experiment on Staphylococcus aureus [1], 2.3 cm in the experiment with Staphylococcus aureus [2], 2.7 cm in the experiment with Staphylococcus aureus [3] and 0 cm in the experiment on Staphylococcus aureus [4].

With `CCOc1cc(C)c2cc3c(C)cc(=O)n4c3c(c2n1)OCC4`, the “inhibition zone (IZ)” value in the experiment on Staphylococcus aureus [1] came out at 0 cm; in the experiment on Staphylococcus aureus [2] it was 0 cm; in the experiment on Staphylococcus aureus [3] it was 1 cm; with Staphylococcus aureus [4] it was 0 cm.

Turning to `O=C(O)c1cn(C2CC2)c2cc(N3CCNCC3)c(F)cc2c1=O` [CIPROFLOXACIN], the “inhibition zone (IZ)” value in the experiment with Staphylococcus aureus [1] amounted to 0 cm; in the experiment on Staphylococcus aureus [2] it was 3.1 cm; in the experiment with Staphylococcus aureus [3], 1.2 cm; in the experiment with Staphylococcus aureus [4] it was 1.8 cm.

For `CCOc1cc(C)c2cc3c(C)cc(=O)n4c3c(c2n1)OC4`, the “inhibition zone (IZ)” value in the experiment on Staphylococcus aureus [1], in the experiment on Staphylococcus aureus [2], in the experiment on Staphylococcus aureus [3] and with Staphylococcus aureus [4] was 0 cm each time. Moreover, the result in the experiment with Staphylococcus aureus [5] and with Staphylococcus aureus [6] was inactive.

On to `CCn1c(=O)cc(C)c2cc3c(C)cc(=O)n4c3c(c21)OC4`, for which the “inhibition zone (IZ)” value in the experiment on Staphylococcus aureus [1] worked out at 1.4 cm; in the experiment on Staphylococcus aureus [2], 1.8 cm; in the experiment on Staphylococcus aureus [3], 2.9 cm; with Staphylococcus aureus [4] it was 0 cm.

As to `CCOc1cc(C)c2cc3c(C)cc(=O)n4c3c(c2n1)OCCC4`, the “inhibition zone (IZ)” value in the experiment with Staphylococcus aureus [1], in the experiment with Staphylococcus aureus [2], in the experiment on Staphylococcus aureus [3] and in the experiment with Staphylococcus aureus [4] was 0 cm each time.

Source of the values: ChEMBL document CHEMBL4373659, “Synthetic studies on the reverse antibiotic natural products, the nybomycins” (2019).
